Data taken from article PMC11402745 (Heliyon, 2024).
Read-outs that look alike come from different tables or passages of the source.

Tests used:
[1] = tested on: Staphylococcus aureus TISTR746; experiment: Agar disc diffusion, S. aureus; assay type: cell-based; details: S. aureus TISTR 746; extracts 500 mg/mL on disc; 37 °C, 24 h
Summary of the method: (§1)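 Bacteria suspended in 0.85 % saline to McFarland 0.5 (1.5 × 10^8 CFU/mL) and swabbed onto Mueller–Hinton agar. Sterile paper discs loaded with 10 μL of 500 mg/mL extract. Chloramphenicol positive control, DMSO negative control. Plates incubated aerobically at 37 °C for 24 h. Inhibition zones measured in mm with calipers; three independent experiments, mean ± SEM.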

[2] = tested on: Escherichia coli TISTR1984; experiment: Agar disc diffusion, E. coli; assay type: cell-based; details: E. coli TISTR 1984; extracts 500 mg/mL on disc; 37 °C, 24 h
Summary of the method: as §1

[3] = DPPH free radical scavenging assay; details: at 1 mg/mL
Summary of the method: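 Test compound mixed with 150 μM DPPH reagent, shaken immediately, then held 30 min in the dark at room temperature. Absorbance read at 520 nm. Trolox served as standard and positive control. Three independent experiments, mean ± SEM, one-way ANOVA vs diluent control.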

[4] = ABTS free radical scavenging assay; details: at 0.5 mg/mL
Summary of the method: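 Free-radical scavenging measured by mixing ABTS working solution with test compound, then incubating 10 min in the dark at room temperature. Absorbance read at 734 nm. Trolox served as standard and positive control. Three independent experiments, mean ± SEM, one-way ANOVA vs diluent control.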

[5] = tested on: HEK293T cells; experiment: MTT cell viability, HEK293T; assay type: cell-based, human
Summary of the method: (§2)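 Cells grown in DMEM/10 % FBS at 37 °C, 5 % CO2, seeded at 5 × 10^3 cells/well and left 24 h. Exposed to extracts (0–400 µg/mL) or cisplatin (0–400 µM) for 24, 48 or 72 h. MTT added for 2 h at 37 °C, formazan dissolved in DMSO, OD read at 570 nm. % viability and IC50 derived; three independent experiments, mean ± SEM.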

[6] = tested on: MCF10A cells; experiment: MTT cell viability, MCF10A; assay type: cell-based, human
Summary of the method: as §2

[7] = tested on: MCF-7 cells; experiment: MTT cell viability, MCF-7; assay type: cell-based, human; details: MCF-7, MTT
Summary of the method: as §2

[8] = tested on: MDA-MB-231 cells; experiment: MTT cell viability, MDA-MB-231; assay type: cell-based, human; details: MDA-MB-231, MTT
Summary of the method: as §2

[9] = tested on: MCF-7 cells; experiment: Clonogenic cell survival assay, MCF-7; assay type: cell-based, human; details: cisplatin 100 μM, 24 h, p < 0.05 vs control
Summary of the method: (§3)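 Cells grown in DMEM/10 % FBS at 37 °C, 5 % CO2, seeded at 2 × 10^5 cells/well and left 24 h. Test compound or cisplatin added for 24 h. Cells trypsinised and reseeded at 1 × 10^3 cells/well without drug for 8–10 days. Fixed in cold methanol 45 min, stained with 0.5 % crystal violet 45 min. Colonies counted by light microscopy as % of untreated control; n = 3, one-way ANOVA.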

[10] = tested on: MDA-MB-231 cells; experiment: Clonogenic cell survival assay, MDA-MB-231; assay type: cell-based, human; details: cisplatin 100 μM, 24 h, p < 0.0001 vs control
Summary of the method: as §3

[11] = tested on: RAW264.7 cells; experiment: MTT cell viability, RAW264.7; assay type: cell-based, mouse; details: RAW cells, 24 h, compared to untreated cells
Summary of the method: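 RAW264.7 macrophages grown in DMEM/10 % FBS at 37 °C, 5 % CO2. Exposed 24 h to dexamethasone (0–100 μM) or LPS (0–100 ng/mL). Viability expressed relative to untreated cells.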

Compound: O=C(N[C@H](CO)[C@H](O)c1ccc([N+](=O)[O-])cc1)C(Cl)Cl [CHL, Chloramphenicol]
- ZOI [1]: 29.75 ± 1.77 mm
- ZOI [2]: 29.75 ± 0.35 mm

Compound: Cc1c(C)c2c(c(C)c1O)CCC(C)(C(=O)O)O2 (centres unmarked) [Trolox]
- DPPH radical inhibition rate [3]: 98.02 ± 0.21%
- ABTS radical inhibition rate [4]: 69.92 ± 3.08%

Compound: N.N.[Cl][Pt][Cl] [cisplatin]
- IC50 ([5]; read-out: IC50 for 24 h, 24 h): 62.3 ± 3.1 µM
- IC50 ([5]; read-out: IC50 for 48 h, 48 h): 11.6 ± 1.3 µM
- IC50 ([5]; read-out: IC50 for 72 h, 72 h): 3.25 ± 0.88 µM
- IC50 ([6]; read-out: IC50 for 24 h, 24 h): 74.3 ± 3.24 µM
- IC50 ([6]; read-out: IC50 for 48 h, 48 h): 37.2 ± 2.72 µM
- IC50 ([6]; read-out: IC50 for 72 h, 72 h): 26.2 ± 1.66 µM
- IC50 ([7]; read-out: IC50 for 24 h, 24 h): 73.8 ± 3.24 µM
- IC50 ([7]; read-out: IC50 for 48 h, 48 h): 41.5 ± 2.8 µM
- IC50 ([7]; read-out: IC50 for 72 h, 72 h): 32.9 ± 2.63 µM
- IC50 ([8]; read-out: IC50 for 24 h, 24 h): 46.7 ± 2.89 µM
- IC50 ([8]; read-out: IC50 for 48 h, 48 h): 44.7 ± 2.86 µM
- IC50 ([8]; read-out: IC50 for 72 h, 72 h): 33.3 ± 2.64 µM
- colony formation [9]: significantly decreased
- colony formation [10]: significantly decreased

Compound: C[C@@H]1C[C@H]2[C@@H]3CCC4=CC(=O)C=C[C@]4(C)[C@@]3(F)[C@@H](O)C[C@]2(C)[C@@]1(O)C(=O)CO [dexamethasone]
- cell viability ([11]; dexamethasone at 0–12.50 μM): unchanged

Compound: lipopolysaccharide [LPS]
- cell viability ([11]; LPS at 0–12.5 ng/mL): unchanged
